In ChEMBL document CHEMBL1151856, “Novel, potent, and radio-iodinatable somatostatin receptor 1 (sst1) selective analogues” (J Med Chem, 2009) one finds IC50, Activity and EC50 data, which are given here for 19 compounds.

The target in experiment [1] is Somatostatin receptor type 5 (Homo sapiens, UniProt P35346). The experiment is described as follows: Displacement of [125I]LTT-SRIF-28 from human sst5 receptor by autoradiography. The procedure, abridged: (§1)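 Competition autoradiography on 20-μm cryostat sections of membrane pellets from cells expressing each cloned receptor. Buffer was 170 mM Tris-HCl pH 8.2 with 1% BSA, bacitracin and 10 mM MgCl2. Cold washes, 1-week film exposure, image quantification against isotope standards, IC50 derived.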
Background: In a radioligand displacement assay an active substance lowers the binding of a labelled ligand.

The target in experiment [2] is Somatostatin receptor type 3 (Homo sapiens, UniProt P32745). In words: Displacement of [125I]LTT-SRIF-28 from human sst3 receptor by autoradiography. The essentials: as §1
Experiment [3] concerns the target Somatostatin receptor type 4 (Homo sapiens, UniProt P31391). The experiment is described as follows: Displacement of [125I]LTT-SRIF-28 from human sst4 receptor by autoradiography.
The target in experiment [4] is Somatostatin receptor type 2 (Homo sapiens, UniProt P30874). The experiment is described as follows: Displacement of [125I]LTT-SRIF-28 from human sst2 receptor by autoradiography. The essentials: as §1
Experiment [5] concerns the target T1, Somatostatin receptor type 1 (Homo sapiens, UniProt P30872). The experiment is described as follows: Displacement of [125I]LTT-SRIF-28 from human sst1 receptor by autoradiography. The procedure, abridged:
as §1

For experiment [6], the target named is T1, Somatostatin receptor type 1. In words: Agonist activity at human sst1 receptor expressed in Chinese hamster CCL39 cells by luciferase reporter gene assay relative to somatostatin-14. Type of experiment: functional, cell-based. Background: Reporter assays use an easily measured gene product as a stand-in for the process of interest.

Activity calls are given as the source filed them. The calls are words filed in the database; no cut-off is given here. Positions of bridges follow the written chain, without caps; N, C: chain ends. Non-standard residues stand in square brackets, D forms with d. Residues, ends and D or L forms follow the SMILES beside them. Phe(4-CH2NHiPr) = CC(C)NCc1ccc(C[C@H](N)C(=O)O)cc1

T1 sequence (P30872 whole entry): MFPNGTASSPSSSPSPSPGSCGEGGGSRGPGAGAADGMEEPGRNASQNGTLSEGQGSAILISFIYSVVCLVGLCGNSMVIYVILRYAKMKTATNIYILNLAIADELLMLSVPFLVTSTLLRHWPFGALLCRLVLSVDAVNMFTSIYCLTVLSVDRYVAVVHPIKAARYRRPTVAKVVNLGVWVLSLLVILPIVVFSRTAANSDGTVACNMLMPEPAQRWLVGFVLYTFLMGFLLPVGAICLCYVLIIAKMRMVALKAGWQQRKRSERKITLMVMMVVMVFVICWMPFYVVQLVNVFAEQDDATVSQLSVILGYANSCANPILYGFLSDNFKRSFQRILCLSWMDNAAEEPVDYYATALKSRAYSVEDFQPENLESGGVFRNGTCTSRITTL
Sequence of Somatostatin receptor type 4 (P31391 whole entry): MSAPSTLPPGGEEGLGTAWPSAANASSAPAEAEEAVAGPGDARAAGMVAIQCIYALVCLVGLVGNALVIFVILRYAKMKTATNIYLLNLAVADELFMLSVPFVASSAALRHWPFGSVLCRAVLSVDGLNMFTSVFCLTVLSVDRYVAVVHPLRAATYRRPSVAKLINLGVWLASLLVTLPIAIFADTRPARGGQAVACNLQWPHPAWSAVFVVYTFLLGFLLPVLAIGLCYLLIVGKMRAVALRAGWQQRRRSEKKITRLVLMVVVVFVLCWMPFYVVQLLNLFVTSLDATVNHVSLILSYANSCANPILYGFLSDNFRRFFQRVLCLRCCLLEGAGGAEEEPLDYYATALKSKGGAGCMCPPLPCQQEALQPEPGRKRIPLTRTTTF
Sequence of Somatostatin receptor type 2 (P30874 whole entry): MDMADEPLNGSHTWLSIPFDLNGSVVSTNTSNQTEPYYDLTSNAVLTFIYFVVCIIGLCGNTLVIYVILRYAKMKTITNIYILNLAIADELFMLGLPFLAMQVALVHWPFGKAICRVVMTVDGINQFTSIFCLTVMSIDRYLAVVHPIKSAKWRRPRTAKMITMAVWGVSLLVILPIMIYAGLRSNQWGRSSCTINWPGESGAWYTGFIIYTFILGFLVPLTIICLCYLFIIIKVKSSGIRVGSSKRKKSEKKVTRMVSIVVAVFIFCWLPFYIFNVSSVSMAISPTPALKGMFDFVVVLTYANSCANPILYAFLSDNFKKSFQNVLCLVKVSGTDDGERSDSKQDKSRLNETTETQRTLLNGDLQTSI
Sequence of Somatostatin receptor type 5 (P35346 whole entry): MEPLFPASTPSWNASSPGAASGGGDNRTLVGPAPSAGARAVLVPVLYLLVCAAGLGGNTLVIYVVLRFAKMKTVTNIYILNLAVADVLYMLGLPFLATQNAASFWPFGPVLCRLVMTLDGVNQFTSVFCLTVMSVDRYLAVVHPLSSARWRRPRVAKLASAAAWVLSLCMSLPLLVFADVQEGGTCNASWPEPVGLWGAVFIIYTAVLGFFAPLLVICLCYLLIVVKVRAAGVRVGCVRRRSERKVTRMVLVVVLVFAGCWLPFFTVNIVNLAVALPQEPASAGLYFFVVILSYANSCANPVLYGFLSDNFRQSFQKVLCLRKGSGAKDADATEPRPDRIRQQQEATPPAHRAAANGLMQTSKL
Sequence of Somatostatin receptor type 3 (P32745 whole entry): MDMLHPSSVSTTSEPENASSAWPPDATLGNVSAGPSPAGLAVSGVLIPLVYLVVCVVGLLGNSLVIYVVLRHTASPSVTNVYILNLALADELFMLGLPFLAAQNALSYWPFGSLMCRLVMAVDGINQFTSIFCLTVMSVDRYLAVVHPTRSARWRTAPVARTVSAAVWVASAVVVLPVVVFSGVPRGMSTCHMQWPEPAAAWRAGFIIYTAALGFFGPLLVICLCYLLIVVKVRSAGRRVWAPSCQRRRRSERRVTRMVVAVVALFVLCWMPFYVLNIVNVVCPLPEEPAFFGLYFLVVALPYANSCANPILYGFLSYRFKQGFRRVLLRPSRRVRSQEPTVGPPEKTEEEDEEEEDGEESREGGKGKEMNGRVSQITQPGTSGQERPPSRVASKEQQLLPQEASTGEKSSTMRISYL

Regarding `CC(C)NCc1ccc(C[C@@H]2NC(=O)[C@@H](Cc3c[nH]c4ccccc34)NC(=O)[C@H](Cc3ccccc3)NC(=O)[C@H](Cc3ccccc3)NC(=O)[C@H](CCCCN)NC(=O)[C@@H](N)CSSC[C@@H](C(=O)O)NC(=O)[C@H](Cc3ccccc3)NC(=O)[C@H]([C@@H](C)O)NC2=O)cc1` (H-CKFF[dW][Phe(4-CH2NHiPr)]TFC-OH; disulfide 1-9), the IC50 (usually the concentration at which inhibition is half-maximal) in experiment [1] was above 1000 nM; in experiment [2], 789 nM; in experiment [3] it was 932 nM; in experiment [4], above 1000 nM; in experiment [5], 189 nM.
Turning to `CC(C)NCc1ccc(C[C@@H]2NC(=O)[C@H](N(C)C(=O)c3ccc4ccccc4c3)NC(=O)[C@H](Cc3ccccc3)NC(=O)[C@@H](NC(=O)[C@H](N)Cc3ccc(O)cc3)CSSC[C@@H](C(=O)N[C@H](C(N)=O)[C@@H](C)O)NC(=O)[C@H](Cc3ccccc3)NC2=O)cc1`, the IC50 in experiment [1], in experiment [2], in experiment [3] and in experiment [4] was above 1000 nM in each case.
In the case of `CC(C)NCc1ccc(C[C@@H]2NC(=O)[C@@H](Cc3c[nH]c4ccccc34)NC(=O)[C@H](Cc3ccccc3)NC(=O)[C@@H](N)CSSC[C@@H](C(=O)N[C@H](C(N)=O)[C@@H](C)O)NC(=O)[C@H](Cc3ccccc3)NC2=O)cc1` (H-CF[dW][Phe(4-CH2NHiPr)]FCT-NH2; disulfide 1-6), the half-inhibitory concentration (IC50) in experiment [1] is above 1000 nM; in experiment [2], above 1000 nM; in experiment [4], above 1000 nM; in experiment [5], 108 nM.
Turning to `C[C@@H](O)[C@H](NC(=O)[C@@H]1CSSC[C@H](NC(=O)[C@H](N)Cc2ccccc2)C(=O)N[C@@H](Cc2ccccc2)C(=O)N[C@H](Cc2c[nH]c3ccccc23)C(=O)N[C@@H](CCCCN)C(=O)N[C@@H]([C@@H](C)O)C(=O)N1)C(N)=O`, the IC50 in experiment [5] was above 1000 nM.
Consider `CC(C)NCc1ccc(C[C@@H]2NC(=O)[C@@H](Cc3c[nH]c4ccccc34)NC(=O)[C@H](Cc3ccccc3)NC(=O)[C@@H](NC(=O)[C@H](N)Cc3ccccc3)CSSC[C@@H](C(=O)N[C@H](C(N)=O)[C@@H](C)O)NC(=O)[C@H](Cc3ccccc3)NC2=O)cc1` (H-[dF]CF[dW][Phe(4-CH2NHiPr)]FCT-NH2; disulfide 2-7), for which the IC50 is above 1000 nM in experiment [1], 72 nM in experiment [2], above 1000 nM in experiment [4] and 14 nM in experiment [5].
For the compound `CC(C)NCc1ccc(C[C@@H]2NC(=O)[C@@H](Cc3c[nH]c4ccccc34)NC(=O)[C@H](Cc3ccccc3)NC(=O)[C@H](Cc3ccccc3)NC(=O)[C@H](CCCCN)NC(=O)[C@@H](NC(=O)[C@@H](N)Cc3ccc(O)cc3)CSSC[C@@H](C(=O)O)NC(=O)[C@H](CO)NC(=O)[C@H]([C@@H](C)O)NC(=O)[C@H](Cc3ccccc3)NC(=O)[C@H]([C@@H](C)O)NC2=O)cc1` (H-YCKFF[dW][Phe(4-CH2NHiPr)]TFTSC-OH; disulfide 2-12), the IC50 in experiment [2], in experiment [3] and in experiment [4] was above 1000 nM each time. Besides, in experiment [6], the outcome was Active.
Regarding `CC(C)NCc1ccc(C[C@@H]2NC(=O)[C@@H](Cc3c[nH]c4ccccc34)NC(=O)[C@H](Cc3ccccc3)NC(=O)[C@H](Cc3ccccc3)NC(=O)[C@H](CCCCN)NC(=O)[C@@H](N)CSSC[C@@H](C(=O)O)NC(=O)[C@H](CO)NC(=O)[C@H]([C@@H](C)O)NC(=O)[C@H](Cc3ccccc3)NC(=O)[C@H]([C@@H](C)O)NC2=O)cc1` (H-CKFF[dW][Phe(4-CH2NHiPr)]TFTSC-OH; disulfide 1-11), the 50% inhibitory concentration (IC50) was above 1000 nM in experiment [1]; 150 nM in experiment [2]; above 1000 nM in experiment [3]; above 1000 nM in experiment [4]; 31 nM in experiment [5].
For the compound `CC(C)NCc1ccc(C[C@@H]2NC(=O)[C@@H](N(C)C(=O)c3ccc4ccccc4c3)NC(=O)[C@H](Cc3ccccc3)NC(=O)[C@@H](NC(=O)[C@H](N)Cc3ccc(O)cc3)CSSC[C@@H](C(=O)N[C@H](C(N)=O)[C@@H](C)O)NC(=O)[C@H](Cc3ccccc3)NC2=O)cc1`, the IC50 in experiment [1] was above 1000 nM; in experiment [2] it was 158 nM; in experiment [3] it was 27 nM; in experiment [4], above 1000 nM.
Regarding `CC(C)NCc1ccc(C[C@@H]2NC(=O)[C@H](N(C)C(=O)c3ccc4ccccc4c3)NC(=O)[C@H](Cc3ccccc3)NC(=O)[C@H](NC(=O)[C@@H](N)Cc3ccc(O)cc3)CSSC[C@@H](C(=O)N[C@@H](Cc3ccc4ccccc4c3)C(N)=O)NC(=O)[C@H](Cc3ccccc3)NC2=O)cc1`, the IC50 in experiment [1] is above 1000 nM; in experiment [2], 463 nM; in experiment [3] it was above 1000 nM; in experiment [4], above 1000 nM; in experiment [5] it was 189 nM.
Regarding `CC(C)NCc1ccc(C[C@@H]2NC(=O)[C@@H](Cc3c[nH]c4ccccc34)NC(=O)[C@H](Cc3ccccc3)NC(=O)[C@H](Cc3ccccc3)NC(=O)[C@@H](N)CSSC[C@@H](C(=O)O)NC(=O)[C@H](Cc3ccccc3)NC(=O)[C@H]([C@@H](C)O)NC2=O)cc1` (H-CFF[dW][Phe(4-CH2NHiPr)]TFC-OH; disulfide 1-8), the IC50 in experiment [1], in experiment [2], in experiment [3], in experiment [4] and in experiment [5] was above 1000 nM throughout.
Take `CC(C)NCc1ccc(C[C@@H]2NC(=O)[C@@H](N(C)C(=O)c3ccc4ccccc4c3)NC(=O)[C@H](Cc3ccccc3)NC(=O)[C@@H](N)CSSC[C@@H](C(N)=O)NC(=O)[C@H](Cc3ccc(O)cc3)NC2=O)cc1`: the IC50 was above 1000 nM in experiment [1], 252 nM in experiment [2], above 1000 nM in experiment [4] and 4.7 nM in experiment [5]. In addition, the outcome in experiment [6] was Active.
As to `CC(C)NCc1ccc(C[C@@H]2NC(=O)[C@@H](Cc3c[nH]c4ccccc34)NC(=O)[C@H](Cc3ccccc3)NC(=O)[C@@H](NC(=O)[C@@H](N)Cc3ccc(O)cc3)CSSC[C@@H](C(=O)N[C@H](C(N)=O)[C@@H](C)O)NC(=O)[C@H](Cc3ccccc3)NC(=O)[C@H]([C@@H](C)O)NC2=O)cc1` (H-YCF[dW][Phe(4-CH2NHiPr)]TFCT-NH2; disulfide 2-8), the IC50 in experiment [1] is above 1000 nM; in experiment [2], 60 nM; in experiment [3], above 1000 nM; in experiment [4], above 1000 nM; in experiment [5] it was 150 nM.
Turning to `CC(C)NCc1ccc(C[C@@H]2NC(=O)[C@@H](N(C)C(=O)c3ccc4ccccc4c3)NC(=O)[C@H](Cc3ccccc3)NC(=O)[C@H](N)CSSC[C@@H](C(=O)N[C@@H](Cc3ccc4ccccc4c3)C(N)=O)NC(=O)[C@H](Cc3ccccc3)NC2=O)cc1` (single isomer, unassigned), the outcome in experiment [6] was Active.
Consider `CC(C)NCc1ccc(C[C@@H]2NC(=O)[C@@H](N(C)C(=O)c3ccc4ccccc4c3)NC(=O)[C@H](Cc3ccccc3)NC(=O)[C@H](Cc3ccccc3)NC(=O)[C@H](CCCCN)NC(=O)[C@@H](N)CSSC[C@@H](C(=O)O)NC(=O)[C@H](CO)NC(=O)[C@H]([C@@H](C)O)NC(=O)[C@H](Cc3ccc(O)cc3)NC(=O)[C@H]([C@@H](C)O)NC2=O)cc1`, for which the IC50 in experiment [1] is above 1000 nM; in experiment [2] it was above 1000 nM; in experiment [3] it was 562 nM; in experiment [4], above 1000 nM; in experiment [5], 3.3 nM.
As for `CC(C)NCc1ccc(C[C@@H]2NC(=O)[C@@H](Cc3c[nH]c4ccccc34)NC(=O)[C@H](Cc3ccccc3)NC(=O)[C@H](Cc3ccccc3)NC(=O)[C@H](CCCCN)NC(=O)[C@@H](N)CSSC[C@@H](C(=O)O)NC(=O)[C@H](CO)NC(=O)[C@H]([C@@H](C)O)NC(=O)[C@H](Cc3ccc(O)c([125I])c3)NC(=O)[C@H]([C@@H](C)O)NC2=O)cc1`, the IC50 in experiment [5] stood at 3.6 nM.
For `CC(C)NCc1ccc(C[C@@H]2NC(=O)[C@@H](N(C)C(=O)c3ccc4ccccc4c3)NC(=O)[C@H](Cc3ccccc3)NC(=O)[C@H](NC(=O)[C@@H](N)Cc3ccc(O)cc3)CSSC[C@@H](C(=O)N[C@@H](Cc3ccc4ccccc4c3)C(N)=O)NC(=O)[C@H](Cc3ccccc3)NC2=O)cc1`, the IC50 in experiment [1] was above 1000 nM; in experiment [2] it was 410 nM; in experiment [3] it was 270 nM; in experiment [4] it was above 1000 nM; in experiment [5], 8.2 nM. Besides, the outcome in experiment [6] was Active.
`CC(C)NCc1ccc(C[C@@H]2NC(=O)[C@@H](N(C)C(=O)c3ccc4ccccc4c3)NC(=O)[C@H](Cc3ccccc3)NC(=O)[C@@H](N)CSSC[C@@H](C(=O)N[C@H](C(N)=O)[C@@H](C)O)NC(=O)[C@H](Cc3ccccc3)NC2=O)cc1`: the IC50 in experiment [1] is above 1000 nM; in experiment [2] it was 681 nM; in experiment [3], 95 nM; in experiment [4] it was above 1000 nM; in experiment [5], 1 nM. Further, the result in experiment [6] was Active. In addition, the response in experiment [6] was half-maximal at 3.9 nM (EC50).
In the case of `CC(C)NCc1ccc(C[C@@H]2NC(=O)[C@H](N(C)C(=O)c3ccc4ccccc4c3)NC(=O)[C@H](Cc3ccccc3)NC(=O)[C@@H](N)CSSC[C@@H](C(=O)N[C@H](C(N)=O)[C@@H](C)O)NC(=O)[C@H](Cc3ccccc3)NC2=O)cc1`, the IC50 in experiment [1] is above 1000 nM; in experiment [2], 253 nM; in experiment [4] it was above 1000 nM; in experiment [5], 37 nM.
With `CC(C)NCc1ccc(C[C@@H]2NC(=O)[C@H](N(C)C(=O)c3ccc4ccccc4c3)NC(=O)[C@H](Cc3ccccc3)NC(=O)[C@@H](N)CSSC[C@@H](C(N)=O)NC(=O)[C@H](Cc3ccc(O)cc3)NC2=O)cc1`, the IC50 in experiment [1] is above 1000 nM; in experiment [2], above 1000 nM; in experiment [3] it was above 1000 nM; in experiment [4], above 1000 nM; in experiment [5], 530 nM.
